From ChEMBL document CHEMBL4229382, “Phenylthiazoles with tert-Butyl side chain: Metabolically stable with anti-biofilm activity” (Eur J Med Chem, 2018)
In brackets after ≈: the same amount, converted by molar mass.

Experiments:
Staphylococcus aureus [1] = assay: Antibacterial activity against methicillin-resistant Staphylococcus aureus 2658 RCMB after 18 hrs by broth microdilution assay; type: functional
Outline: (§1)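 Broth microdilution: inoculum from 0.5 McFarland suspension diluted to about 5 × 10^5 CFU/mL. Media were cation-adjusted Mueller-Hinton broth for staphylococci, brain heart infusion for E. faecium, and tryptone soya broth for E. faecalis, S. pneumoniae and L. monocytogenes.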

Staphylococcus aureus [2] = assay: Antibacterial activity against methicillin-resistant Staphylococcus aureus NRS386 after 18 hrs by broth microdilution assay; type: functional; details: NRS386, 18 h; outline: as §1
Staphylococcus aureus [3] = assay: Antibacterial activity against methicillin-resistant Staphylococcus aureus NRS123 USA400 assessed as reduction in bacterial burden within 6 hrs by time kill assay; type: functional
Outline: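 Samples taken at 0, 2, 4, 6, 8, 12 and 24 h were serially diluted in PBS, plated on TSA and incubated ≥18 h for viable CFU/mL. DMSO was the negative control; two independent experiments.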

Streptococcus pneumoniae [4] = assay: Antibacterial activity against methicillin-resistant Streptococcus pneumoniae ATCC 700677 after 18 hrs by broth microdilution assay; type: functional; details: ATCC 700677, 18 h; outline: as §1
Staphylococcus aureus [5] = assay: Bactericidal activity against vancomycin-resistant Staphylococcus aureus VRS10 incubated fo 18 hrs followed by re-plating on tryptic soy agar plates at 37 degC for 18 hrs by broth microdilution assay; type: functional; details: VRS10, 18 h
Staphylococcus aureus [6] = assay: Bactericidal activity against methicillin-resistant Staphylococcus aureus NRS123 USA400 incubated fo 18 hrs followed by re-plating on tryptic soy agar plates at 37 degC for 18 hrs by broth microdilution assay; type: functional; details: NRS123 USA400, 18 h
Staphylococcus aureus [7] = assay: Inhibition of biofilm formation in methicillin-resistant Staphylococcus aureus NRS384 USA300 at 1 time MIC after 24 hrs by crystal violet staining-based spectrophotometric analysis relative to control; set-up: scale not given: the % may be the effect or the level left
Staphylococcus aureus [8] = assay: Antibacterial activity against methicillin-resistant Staphylococcus aureus NRS119 after 18 hrs by broth microdilution assay; type: functional; details: NRS119, 18 h; outline: as §1
Staphylococcus aureus [9] = assay: Bactericidal activity against methicillin-sensitive Staphylococcus aureus NRS107 incubated fo 18 hrs followed by re-plating on tryptic soy agar plates at 37 degC for 18 hrs by broth microdilution assay; type: functional; details: NRS107, 18 h
Staphylococcus aureus [10] = assay: Bactericidal activity against methicillin-resistant Staphylococcus aureus NRS385 incubated fo 18 hrs followed by re-plating on tryptic soy agar plates at 37 degC for 18 hrs by broth microdilution assay; type: functional; details: NRS385, 18 h
Staphylococcus aureus [11] = assay: Antibacterial activity against vancomycin-resistant Staphylococcus aureus VRS10 after 18 hrs by broth microdilution assay; type: functional; details: VRS10, 18 h; outline: as §1
Staphylococcus aureus [12] = assay: Bactericidal activity against methicillin-sensitive Staphylococcus aureus ATCC 6538 incubated fo 18 hrs followed by re-plating on tryptic soy agar plates at 37 degC for 18 hrs by broth microdilution assay; type: functional; details: ATCC 6538, 18 h
Staphylococcus aureus [13] = assay: Bactericidal activity against methicillin-resistant Staphylococcus aureus NRS119 incubated fo 18 hrs followed by re-plating on tryptic soy agar plates at 37 degC for 18 hrs by broth microdilution assay; type: functional; details: NRS119, 18 h
Caco-2 = assay: Cytotoxicity against human Caco2 cells at 32 ug/ml after 2 hrs by MTS assay; type: cell-based; details: caco-2, 2 h
Outline: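 Caco-2 cells grown in DMEM with 20% FBS, non-essential amino acids and penicillin-streptomycin, 37 °C, 5% CO2; exposed in triplicate to compounds (16, 32, 64 µg/mL) for 2 h; MTS added, 4 h further incubation, OD490 read; viability as percent of DMSO-treated controls; two independent experiments.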

Staphylococcus aureus [14] = assay: Bactericidal activity against vancomycin-resistant Staphylococcus aureus VRS12 incubated fo 18 hrs followed by re-plating on tryptic soy agar plates at 37 degC for 18 hrs by broth microdilution assay; type: functional; details: VRS12, 18 h
Staphylococcus aureus [15] = assay: Inhibition of biofilm formation in methicillin-resistant Staphylococcus aureus NRS384 USA300 at 2 times MIC after 24 hrs by crystal violet staining-based spectrophotometric analysis relative to control; set-up: scale not given: the % may be the effect or the level left
Staphylococcus aureus [16] = assay: Bactericidal activity against methicillin-resistant Staphylococcus aureus NRS384 USA300 incubated fo 18 hrs followed by re-plating on tryptic soy agar plates at 37 degC for 18 hrs by broth microdilution assay; type: functional; details: NRS384 USA300, 18 h
Staphylococcus aureus [17] = assay: Antibacterial activity against methicillin-resistant Staphylococcus aureus NRS385 after 18 hrs by broth microdilution assay; type: functional; details: NRS385, 18 h; outline: as §1
[18] = system: Staphylococcus epidermidis; assay: Antibacterial activity against methicillin-resistant Staphylococcus epidermidis NRS101 after 18 hrs by broth microdilution assay; type: functional; details: NRS101, 18 h; outline: as §1
Staphylococcus aureus [19] = assay: Inhibition of biofilm formation in methicillin-resistant Staphylococcus aureus NRS384 USA300 after 24 hrs by crystal violet staining-based spectrophotometric analysis
Staphylococcus aureus [20] = assay: Antibacterial activity against methicillin-sensitive Staphylococcus aureus ATCC 6538 after 18 hrs by broth microdilution assay; type: functional; details: ATCC 6538, 18 h; outline: as §1
Listeria monocytogenes [21] = assay: Antibacterial activity against Listeria monocytogenes ATCC 19111 after 18 hrs by broth microdilution assay; type: functional; details: ATCC 19111, 18 h
Streptococcus pneumoniae [22] = assay: Antibacterial activity against cephalosporin-resistant Streptococcus pneumoniae ATCC 51916 after 18 hrs by broth microdilution assay; type: functional; details: ATCC 51916, 18 h; outline: as §1
Staphylococcus aureus [23] = assay: Antibacterial activity against methicillin-resistant Staphylococcus aureus NRS384 USA300 after 18 hrs by broth microdilution assay; type: functional; details: NRS384 USA300, 18 h; outline: as §1
Enterococcus faecium [24] = assay: Bactericidal activity against vancomycin-resistant Enterococcus faecium ATCC 700221 incubated fo 18 hrs followed by re-plating on tryptic soy agar plates at 37 degC for 18 hrs by broth microdilution assay; details: ATCC 700221, 18 h
Staphylococcus aureus [25] = assay: Antibacterial activity against methicillin-resistant Staphylococcus aureus NRS123 USA400 after 18 hrs by broth microdilution assay; type: functional; details: NRS123 USA400, 18 h; outline: as §1
Enterococcus faecalis [26] = assay: Antibacterial activity against vancomycin-resistant Enterococcus faecalis ATCC 51299 after 18 hrs by broth microdilution assay; type: functional; details: ATCC 51299, 18 h; outline: as §1
Streptococcus pneumoniae [27] = assay: Bactericidal activity against methicillin-resistant Streptococcus pneumoniae ATCC 700677 incubated fo 18 hrs followed by re-plating on tryptic soy agar plates at 37 degC for 18 hrs by broth microdilution assay; type: functional; details: ATCC 700677, 18 h
Staphylococcus aureus [28] = assay: Bactericidal activity against methicillin-resistant Staphylococcus aureus NRS386 incubated fo 18 hrs followed by re-plating on tryptic soy agar plates at 37 degC for 18 hrs by broth microdilution assay; type: functional; details: NRS386, 18 h
Staphylococcus aureus [29] = assay: Antibacterial activity against methicillin-sensitive Staphylococcus aureus NRS107 after 18 hrs by broth microdilution assay; type: functional; details: NRS107, 18 h; outline: as §1
Enterococcus faecium [30] = assay: Antibacterial activity against vancomycin-resistant Enterococcus faecium ATCC 700221 after 18 hrs by broth microdilution assay; type: functional; details: ATCC 700221, 18 h; outline: as §1
Enterococcus faecalis [31] = assay: Bactericidal activity against vancomycin-resistant Enterococcus faecalis ATCC 51299 incubated fo 18 hrs followed by re-plating on tryptic soy agar plates at 37 degC for 18 hrs by broth microdilution assay; type: functional; details: ATCC 51299, 18 h
Streptococcus pneumoniae [32] = assay: Bactericidal activity against cephalosporin-resistant Streptococcus pneumoniae ATCC 51916 incubated fo 18 hrs followed by re-plating on tryptic soy agar plates at 37 degC for 18 hrs by broth microdilution assay; type: functional; details: ATCC 51916, 18 h
[33] = system: Staphylococcus epidermidis; assay: Bactericidal activity against methicillin-resistant Staphylococcus epidermidis NRS101 incubated fo 18 hrs followed by re-plating on tryptic soy agar plates at 37 degC for 18 hrs by broth microdilution assay; type: functional; details: NRS101, 18 h
Staphylococcus aureus [34] = assay: Antibacterial activity against vancomycin-resistant Staphylococcus aureus VRS12 after 18 hrs by broth microdilution assay; type: functional; details: VRS12, 18 h; outline: as §1
Listeria monocytogenes [35] = assay: Selectivity ratio of MBC to MIC for Listeria monocytogenes ATCC 19111; type: functional

## CCNc1nccc(-c2sc(-c3ccc(C(C)(C)C)cc3)nc2C)n1
Staphylococcus aureus [1]
  MIC: > 50 µg/mL

## Cc1nc(-c2ccc(C(C)(C)C)cc2)sc1-c1ccnc(-c2cccnc2)n1
Staphylococcus aureus [1]
  MIC: > 50 µg/mL

## Cc1nc(-c2ccc(C(C)(C)C)cc2)sc1-c1ccnc(NC(=N)c2ccccn2)n1
Staphylococcus aureus [2]
  MIC: 2 µg/mL (≈ 4.67 µM)
Staphylococcus aureus [3]
  Activity: 3 log10CFU/ml
Streptococcus pneumoniae [4]
  MIC: 8 µg/mL (≈ 18.7 µM)
Staphylococcus aureus [5]
  MBC: 4 µg/mL (≈ 9.33 µM)
Staphylococcus aureus [6]
  MBC: 2 µg/mL (≈ 4.67 µM)
Staphylococcus aureus [7]
  Activity: 44%
Staphylococcus aureus [8]
  MIC: 4 µg/mL (≈ 9.33 µM)
Staphylococcus aureus [9]
  MBC: > 64 µg/mL
Staphylococcus aureus [10]
  MBC: 4 µg/mL (≈ 9.33 µM)
Staphylococcus aureus [11]
  MIC: 2 µg/mL (≈ 4.67 µM)
Staphylococcus aureus [12]
  MBC: 4 µg/mL (≈ 9.33 µM)
Staphylococcus aureus [13]
  MBC: 4 µg/mL (≈ 9.33 µM)
Caco-2
  Activity: Toxic
Staphylococcus aureus [14]
  MBC: 4 µg/mL (≈ 9.33 µM)
Staphylococcus aureus [15]
  Activity: 49%
Staphylococcus aureus [16]
  MBC: 4 µg/mL (≈ 9.33 µM)
Staphylococcus aureus [17]
  MIC: 4 µg/mL (≈ 9.33 µM)
[18]
  MIC: 64 µg/mL (≈ 149 µM)
Staphylococcus aureus [19]
  inhibition: Dose-dependent effect
Staphylococcus aureus [20]
  MIC: 2 µg/mL (≈ 4.67 µM)
Listeria monocytogenes [21]
  MIC: 2 µg/mL (≈ 4.67 µM)
Streptococcus pneumoniae [22]
  MIC: 4 µg/mL (≈ 9.33 µM)
Staphylococcus aureus [23]
  MIC: 4 µg/mL (≈ 9.33 µM)
Enterococcus faecium [24]
  MBC: 32 µg/mL (≈ 74.7 µM)
Staphylococcus aureus [25]
  MIC: 2 µg/mL (≈ 4.67 µM)
Enterococcus faecalis [26]
  MIC: 64 µg/mL (≈ 149 µM)
Streptococcus pneumoniae [27]
  MBC: 8 µg/mL (≈ 18.7 µM)
Staphylococcus aureus [28]
  MBC: 2 µg/mL (≈ 4.67 µM)
Staphylococcus aureus [29]
  MIC: 64 µg/mL (≈ 149 µM)
Staphylococcus aureus [1]
  MIC: 0.78 µg/mL (≈ 1.82 µM)
Enterococcus faecium [30]
  MIC: 4 µg/mL (≈ 9.33 µM)
Enterococcus faecalis [31]
  MBC: > 64 µg/mL
Streptococcus pneumoniae [32]
  MBC: 4 µg/mL (≈ 9.33 µM)
[33]
  MBC: > 64 µg/mL
Staphylococcus aureus [34]
  MIC: 4 µg/mL (≈ 9.33 µM)
Listeria monocytogenes [35]
  Ratio: >3

## Cc1nc(-c2ccc(C(C)(C)C)cc2)sc1-c1ccnc(NC2CCCCC2)n1
Staphylococcus aureus [1]
  MIC: > 50 µg/mL

## Cc1nc(-c2ccc(C(C)(C)C)cc2)sc1-c1ccnc(N2CCCC2)n1
Staphylococcus aureus [1]
  MIC: > 50 µg/mL

## Cc1nc(-c2ccc(C(C)(C)C)cc2)sc1-c1ccnc(N(C)C)n1
Staphylococcus aureus [1]
  MIC: > 50 µg/mL

## Cc1nc(-c2ccc(C(C)(C)C)cc2)sc1-c1ccnc(N2CCOCC2)n1
Staphylococcus aureus [1]
  MIC: 25 µg/mL (≈ 63.4 µM)

## Cc1nc(-c2ccc(C(C)(C)C)cc2)sc1-c1ccnc(NN)n1
Staphylococcus aureus [1]
  MIC: 1.56 µg/mL (≈ 4.6 µM)

## Cc1nc(-c2ccc(C(C)(C)C)cc2)sc1-c1ccnc(N2CC(O)C2)n1
Staphylococcus aureus [1]
  MIC: 6.25 µg/mL (≈ 16.4 µM)

## Cc1nc(-c2ccc(C(C)(C)C)cc2)sc1-c1ccnc(NC(=N)N2CCCC2)n1
Staphylococcus aureus [1]
  MIC: 50 µg/mL (≈ 119 µM)

## Cc1nc(-c2ccc(C(C)(C)C)cc2)sc1-c1ccnc(NC(=N)N2CCN(C)CC2)n1
Staphylococcus aureus [1]
  MIC: 3.12 µg/mL (≈ 6.94 µM)
